Results: ChEMBL document CHEMBL1143867, “Novel three-component synthesis and antiproliferative properties of diversely functionalized pyrrolines” (2008)
Active and inactive are the calls of the source. The rule behind the calls is not given here.

Assays:
Jurkat [1] = assay: Growth inhibition of human Jurkat cells assessed as decrease in cell count at 50 uM by Trypan blue dye exclusion method; assay type: functional, cell-based
HeLa = assay: Antiproliferative activity against human HeLa cells after 48 hrs by MTT assay relative to control; assay type: functional, cell-based
Summary of the method: (§1)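 Cells (HeLa cervical or MCF7/AZ breast adenocarcinoma) exposed to test agents 48 h; mixtures at final 100 μM, individual isomers at final 100, 50 and 5 μM. Viability read by MTT (mitochondrial dehydrogenase activity), expressed as % remaining viability vs DMSO control. Two independent experiments, each in 4 replicates; mean ± SD.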

MCF7/AZ = assay: Antiproliferative activity against human MCF7/AZ cells after 48 hrs by MTT assay relative to control; assay type: functional, cell-based; summary of the method: as §1
Jurkat [2] = assay: Induction of apoptosis in human Jurkat cells after 48 hrs at 50 uM by flow cytometry relative to control; assay type: functional
Summary of the method: (§2)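 Jurkat T-cell leukemia cells treated 48 h with test agents at 50 μM (podophyllotoxin reference at 5 μM). Flow cytometric annexin-V/propidium iodide staining scored % apoptotic cells and % live cells, each relative to DMSO control. Two independent experiments, each in 3 replicates; mean ± SD.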

Jurkat [3] = assay: Induction of apoptosis in human Jurkat cells assessed as viable cells at 50 uM after 48 hrs by flow cytometry relative to control; assay type: functional; settings: read-out: Activity; summary of the method: as §2
Jurkat [4] = assay: Growth inhibition of human Jurkat cells at 50 uM by Trypan blue dye exclusion method; assay type: functional, cell-based
Jurkat [5] = assay: Induction of apoptosis in human Jurkat cells assessed as viable cells at 5 uM after 48 hrs by flow cytometry relative to control; assay type: functional; settings: read-out: Activity
Summary of the method: (§3)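 Jurkat human T-cell leukemia cells were exposed to compound for 48 h and then stained with annexin-V/propidium iodide for flow cytometry. Apoptotic and live cell percentages are expressed relative to a DMSO control. Values are mean ± SD from two independent experiments, each run in 3 replicates.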

Jurkat [6] = assay: Induction of apoptosis in human Jurkat cells after 48 hrs at 5 uM by flow cytometry relative to control; assay type: functional; summary of the method: as §3

## Cc1ccc(S(=O)(=O)N2C(N)=C(C#N)[C@@H](c3ccccc3)[C@H]2C(=O)c2ccc(Br)cc2)cc1 (relative stereo)
Jurkat [1]
  Activity: Active
HeLa
  Activity: Active
MCF7/AZ
  Activity: Active
Jurkat [2]
  Activity: 30%
Jurkat [3]
  viability at 50 µM: 56%

## Cc1ccc(S(=O)(=O)N2C(N)=C(C#N)[C@@H](c3ccccc3)[C@@H]2C(=O)c2ccc(Br)cc2)cc1 (relative stereo)
Jurkat [4]
  Activity: Active
HeLa
  Activity: Active
MCF7/AZ
  Activity: Active
Jurkat [2]
  Activity: 3%
Jurkat [3]
  viability at 50 µM: 96%

## COc1ccc(S(=O)(=O)N2C(N)=C(C#N)[C@@H](c3ccccc3)[C@@H]2C(=O)c2ccc(Br)cc2)cc1 (relative stereo)
HeLa
  Activity: Active
MCF7/AZ
  Activity: Active

## COc1ccc(S(=O)(=O)N2C(N)=C(C#N)[C@@H](c3ccccc3)[C@H]2C(=O)c2ccc(Br)cc2)cc1 (relative stereo)
HeLa
  Activity: Active
MCF7/AZ
  Activity: Active

## COc1cc([C@@H]2c3cc4c(cc3[C@H](O)[C@H]3COC(=O)[C@H]23)OCO4)cc(OC)c1OC [PODOFILOX]
Jurkat [5]
  viability at 5 µM: 22%
Jurkat [6]
  Activity: 63%
